Experimental findings from ChEMBL document CHEMBL4680077, “Differentiation of skeletal osteogenic progenitor cells to osteoblasts with 3,4-diarylbenzopyran based amide derivatives: Novel osteogenic agents” (Eur J Med Chem, 2016) are described below.

The source made the active and inactive calls. The rule behind the calls is not given here.

The nature of series [1]: Acute toxicity in Swiss albino mouse assessed as ALKP level at 50 mg/kg, po measured after 7 days (reference value: 379.25 +/- 27.08 U/L). The series is classed as organism-based. The settings on record: in vivo, 168 h, time 7 day.
The test system of series [2] is Calvarial osteoblast. Put plainly: Induction of osteoblast differentiation in mouse calvarial osteoblast assessed as increase in ALP activity using PNPP as substrate at 1 pM incubated for 48 hrs by spectrophotometric analysis. The format is functional, cell-based.
Series [3] is described as follows: Acute toxicity in Swiss albino mouse assessed as relative liver weight at 5 mg/kg, po measured after 7 days (reference value: 6.81 +/- 2.14 %). The format is organism-based. The settings on record: in vivo, 168 h, time 7 day.
The subject of series [4] is Calvarial osteoblast. The series is described as follows: Induction of osteoblast differentiation in mouse calvarial osteoblast assessed as increase in RUNX-2 mRNA expression at 1 pM incubated for 24 hrs by qPCR analysis. The series is classed as functional, cell-based. In outline:
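Calvarial osteoblasts were treated at 1 pM for 24 and 48 h. Total RNA was extracted with TRIzol, and cDNA was made from 2 µg RNA. qPCR ran 40 cycles for BMP-2, RUNX-2, OCN and collagen type 1, with normalization to GAPDH. Mean ± SEM of three independent experiments.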

The nature of series [5]: Acute toxicity in Swiss albino mouse assessed as malondialdehyde level at 5 mg/kg, po measured after 7 days (reference value: 0.14 +/- 0.01 nM/mg). The series is classed as organism-based. The settings on record: in vivo, 168 h, time 7 day.
The nature of series [6]: Acute toxicity in Swiss albino mouse assessed as tissue protein level at 5 mg/kg, po measured after 7 days (reference value: 0.029 +/- 0.004 mg/ml). The series is classed as organism-based. The settings on record: in vivo, 168 h, time 7 day.
A short description of series [7]: AUC (0 to 24 hrs) in Sprague-Dawley rat at 1 mg/kg, po measured upto 24 hrs by LC-MS/MS analysis. On the set-up: route oral, dose 1 mg/kg, time <=24. The settings on record: in vivo. The series is classed as ADME, organism-based. A digest of the protocol:
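Female Sprague-Dawley rats (n = 4 per route), fasted overnight (12-14 h); 1 mg/kg orally in 0.25% CMC suspension, or an i.v. tail-vein bolus in DMSO-PEG400-ethanol-water (4:3:1:2). Retro-orbital blood was taken up to 24 h, and plasma was extracted with n-hexane (halofantrine IS). LC-MS/MS linear range 0.5-200 ng/mL. AUC0-24 was calculated by the linear trapezoidal rule, non-compartmental; mean ± S.D.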

Series [8] is described as follows: Tmax in Sprague-Dawley rat at 1 mg/kg, po measured upto 24 hrs by LC-MS/MS analysis. As to conditions: in vivo. The format is ADME, organism-based. In outline: (§1)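 Female Sprague-Dawley rats (n = 4), fasted overnight 12–14 h, dosed orally at 1 mg kg-1 as a 0.25% CMC suspension and fed 3 h post-dose. Retro-orbital blood was taken from 0.25 to 24 h. Plasma was hexane-extracted and assayed by LC-MS/MS. Cmax and Tmax were read from the data; other parameters came from non-compartmental analysis. Mean ± S.D.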

Series [9] in a line: Acute toxicity in Swiss albino mouse assessed as relative uterus weight at 300 mg/kg, po measured after 7 days (reference value: 1.63 +/- 0.71 %). The series is classed as organism-based. The settings on record: in vivo, 168 h, time 7 day.
Series [10] can be described thus: Acute toxicity in Swiss albino mouse assessed as relative brain weight at 5 mg/kg, po measured after 7 days (reference value: 1.63 +/- 0.13 %). The settings on record: in vivo, 168 h, time 7 day. The series is classed as organism-based.
Series [11] in a line: Acute toxicity in Swiss albino mouse assessed as relative kidney weight at 50 mg/kg, po measured after 7 days (reference value: 1.25 +/- 0.08 %). As to conditions: in vivo, 168 h, time 7 day. The series is classed as organism-based.
The subject of series [12] is Mus musculus. Put plainly: In vivo osteogenic activity in ovariectomized BALB/c mouse assessed as decrease in trabecular spacing at 1 to 10 mg/kg, po via gavage administered for 1 month by microCT imaging analysis. As to conditions: dose 1-10 mg/kg, time 1.0 months. The series is classed as functional, organism-based. A digest of the protocol:
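Ovariectomized female balb/c mice, 8 weeks old, 10 per group, received 1.0 or 10.0 mg kg-1 once daily by oral gavage (gum acacia vehicle) for 4 weeks, alongside sham and Ovx vehicle groups. Femurs were scanned by microCT. BV/TV, Tb.N and Tb.Sp were derived by the mean intercept length method. Mean ± SE.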

The nature of series [13]: Acute toxicity in Swiss albino mouse assessed as creatinine level at 50 mg/kg, po measured after 7 days (reference value: 0.97 +/- 0.07 mg/dL). The format is organism-based. As to conditions: in vivo, 168 h, time 7 day.
A short description of series [14]: Acute toxicity in Swiss albino mouse assessed as SGPT level at 5 mg/kg, po measured after 7 days (reference value: 14.04 +/- 1.45 U/L). The format is organism-based. As to conditions: in vivo, 168 h, time 7 day.
A short description of series [15]: Acute toxicity in Swiss albino mouse assessed as absolute kidney weight at 50 mg/kg, po measured after 7 days (reference value: 0.29 +/- 0.02 g). The series is classed as organism-based. The settings on record: in vivo, 168 h, time 7 day.
Series [16] can be described thus: Acute toxicity in Swiss albino mouse assessed as eosinophil count at 1000 mg/kg, po measured after 7 days (reference value: 6.34 +/- 1.04 %). The format is organism-based. The settings on record: in vivo, 168 h, time 7 day.
Series [17] can be described thus: AUC (0 to infinity) in Sprague-Dawley rat at 1 mg/kg, iv measured upto 24 hrs by LC-MS/MS analysis. The series is classed as ADME, organism-based. On the set-up: route intravenous, dose 1 mg/kg, time <=24. The settings on record: in vivo. In outline:
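Female Sprague-Dawley rats (n = 4 per route), fasted overnight; 1 mg/kg oral (0.25% CMC) or i.v. tail-vein bolus (DMSO-PEG400-ethanol-water). Plasma was sampled to 24 h and assayed by LC-MS/MS (0.5-200 ng/mL). Non-compartmental AUC0-∞ = AUC0-t + Clast/kel; mean ± S.D.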

Series [18] is described as follows: Acute toxicity in Swiss albino mouse assessed as WBC count per thousand/mm3 at 5 mg/kg, po measured after 7 days (reference value: 6.84 +/- 0.83 /mm3). The series is classed as organism-based. As to conditions: in vivo, 168 h, time 7 day.
Series [19] can be described thus: Acute toxicity in Swiss albino mouse assessed as body weight at 1000 mg/kg, po observed on day 1 (reference value: 20.38 +/- 0.24 g). The format is organism-based. As to conditions: in vivo, 24 h, time 1 day.
The nature of series [20]: Acute toxicity in Swiss albino mouse assessed as morbidity at 5 to 1000 mg/kg, po measured after 7 days. The format is organism-based. The settings on record: in vivo, 168 h, dose 5-1000 mg/kg, time 7 day. A digest of the protocol: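 Acute oral toxicity per OECD guidelines 420, 423 and 425. Swiss albino mice received a single oral dose at 5, 50, 300 or 1000 mg kg1 body weight, with vehicle controls. Animals were watched for morbidity, mortality and observational changes over 7 days. Tail-vein blood was then taken for hematology and serum biochemistry. Organs were inspected at sacrifice. n = 6 per group.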

The test system of series [21] is Calvarial osteoblast. The series is described as follows: Induction of osteoblast differentiation in mouse calvarial osteoblast assessed as increase in ERbeta expression at 1 pM incubated for 48 hrs by Western blot analysis. The series is classed as functional, cell-based. A digest of the protocol:
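Calvarial osteoblasts at 60–70% confluence were treated ± compound for 48 h, with 100 pM E2 as positive control. Lysates (30 µg protein) were resolved on 10% SDS-PAGE, transferred to PVDF and probed for ER-α and ER-β with HRP secondaries and ECL detection. Bands were quantified by densitometry normalized to β-actin.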
Background: A western blot detects proteins with antibodies after separation by electrophoresis.

A short description of series [22]: Volume of distribution in Sprague-Dawley rat at 1 mg/kg, iv measured upto 24 hrs by LC-MS/MS analysis. The series is classed as ADME, organism-based. As to conditions: in vivo.
Series [23] in a line: Half life in Sprague-Dawley rat at 1 mg/kg, po measured upto 24 hrs by LC-MS/MS analysis. The series is classed as ADME, organism-based. The settings on record: in vivo. A digest of the protocol:
as §1

Series [24] has as its system Mus musculus. Put plainly: In vivo osteogenic activity in ovariectomized BALB/c mouse assessed as increase in force required to break bone at 1 to 10 mg/kg, po via gavage administered for 1 month by TKC Muromachi bone strength testing method. The series is classed as functional, organism-based. As to conditions: dose 1-10 mg/kg, time 1.0 months. In outline:
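Ovariectomized balb/c mice were gavaged with 1 or 10 mg kg-1 daily for one month. Bones were then tested on a bone strength tester for energy, stiffness and force to break. Mean ± SEM compared with the Ovx vehicle group.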

One may read the AUC(0-t) as the area under the concentration-time curve up to a stated or last time point. A low value points to low exposure. The Tmax is the time at which the peak concentration occurs. The term AUC(0-inf) denotes total exposure, with the tail of the curve extrapolated. As usually defined, the Vd is a proportionality between amount in the body and measured concentration, not a real space. Low values mean little distribution into tissue, high ones wide distribution into tissue. Usually half-life stands for how long it takes for the measured level to halve.

Take `CCCCN(C)C(=O)CCCCOc1ccc([C@H]2c3ccc(OC)cc3OC(C)(C)[C@@H]2c2ccccc2)cc1`: the Activity in series [1] was 306.33 U/L; in series [3], 4.84%; in series [5] it was 0.14 nM/mg; in series [6] it was 0.035 mg/mL; in series [9], 1.23%; in series [10] it was 1.46%. In addition, the Activity in [11] is 1.09%; in [13], 0.8 mg/dL; in series [14], 17.44 U/L; in series [15], 0.26 g; in series [16] it was 5.35%; in series [18], 6.1 10^3/mm3. Further, the Activity was 18.42 g in series [19] and “Non-Toxic” in series [20]. Also, the outcome in series [2], in series [4], in series [12], in series [21] and in series [24] was Active. Further, in series [7], the AUC(0-t) came to 114 ng·h/mL. For the same compound, the Tmax in [8] stood at 1.5 h. In [17], this compound had an AUC(0-inf) of 906 ng·h/mL. This compound came in with a volume of distribution (Vd) in series [22] of 5.61 L/kg. Also, the half-life in series [23] was 217 min.
